Test results from PubChem BioAssay AID2204 (Vanderbilt High Throughput Screening Facility, 2009).
pEC50: −log10 of the molar value.

What was measured:
Experiment in all cases: ACh EC20 potentiation across mAChRs – cell-based, calcium flux, selectivity assay for M5 allosteric modulator project, profiling panel (AID 2204)
Details in all cases: CHO-K1 mAChR panel, Fluo-4 calcium flux
[1] = molecular target: Muscarinic acetylcholine receptor M5 (Homo sapiens) (UniProt P08912)
In short: (§1)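 Assay system: transfected CHO-K1 cell lines; Times: 1.5 min compound pre-incubation, 50 s agonist exposure, 25 °C; Reagent: acetylcholine at EC20; Measured by: calcium mobilization signal; Medium: HBSS buffer, pH 7.4, with 2.5 mM probenecid, 20 mM HEPES.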

[2] = molecular target: Muscarinic acetylcholine receptor M1 (Rattus norvegicus) (UniProt P08482)
Sequence of Muscarinic acetylcholine receptor M1 (Rattus norvegicus) (P08482 whole entry, looked up): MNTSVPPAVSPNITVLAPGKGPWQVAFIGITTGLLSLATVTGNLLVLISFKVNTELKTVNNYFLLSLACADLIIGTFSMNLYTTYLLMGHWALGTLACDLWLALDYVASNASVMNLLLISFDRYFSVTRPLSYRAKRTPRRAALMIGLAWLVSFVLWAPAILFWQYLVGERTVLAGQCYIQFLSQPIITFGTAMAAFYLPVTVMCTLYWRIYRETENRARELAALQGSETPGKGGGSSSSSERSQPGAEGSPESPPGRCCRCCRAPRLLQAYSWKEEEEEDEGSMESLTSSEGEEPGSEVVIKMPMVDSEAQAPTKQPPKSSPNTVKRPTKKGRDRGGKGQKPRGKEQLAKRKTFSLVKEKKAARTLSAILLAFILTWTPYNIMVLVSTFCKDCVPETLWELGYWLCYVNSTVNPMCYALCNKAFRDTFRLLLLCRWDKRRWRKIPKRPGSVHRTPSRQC
In short: as §1

[3] = molecular target: Muscarinic acetylcholine receptor M3 (Homo sapiens) (UniProt P20309)
Sequence of Muscarinic acetylcholine receptor M3 (Homo sapiens) (P20309 whole entry, looked up): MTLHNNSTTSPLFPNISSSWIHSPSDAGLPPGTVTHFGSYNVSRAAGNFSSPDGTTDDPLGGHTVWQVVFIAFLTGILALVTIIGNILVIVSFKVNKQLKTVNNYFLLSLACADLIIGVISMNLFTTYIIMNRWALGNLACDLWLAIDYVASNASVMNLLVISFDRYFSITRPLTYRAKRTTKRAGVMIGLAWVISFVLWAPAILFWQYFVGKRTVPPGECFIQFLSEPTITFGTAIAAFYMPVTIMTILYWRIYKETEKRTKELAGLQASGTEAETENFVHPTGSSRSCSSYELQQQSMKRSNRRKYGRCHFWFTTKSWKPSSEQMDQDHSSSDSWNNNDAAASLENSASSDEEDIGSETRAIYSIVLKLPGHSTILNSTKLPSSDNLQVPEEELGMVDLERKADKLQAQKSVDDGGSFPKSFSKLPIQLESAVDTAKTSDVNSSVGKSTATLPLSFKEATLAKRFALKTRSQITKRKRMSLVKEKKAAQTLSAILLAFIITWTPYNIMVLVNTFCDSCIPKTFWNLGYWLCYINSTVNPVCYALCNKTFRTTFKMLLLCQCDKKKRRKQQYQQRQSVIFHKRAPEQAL
In short: as §1

Sequence of Muscarinic acetylcholine receptor M5 (Homo sapiens) (P08912 whole entry, looked up): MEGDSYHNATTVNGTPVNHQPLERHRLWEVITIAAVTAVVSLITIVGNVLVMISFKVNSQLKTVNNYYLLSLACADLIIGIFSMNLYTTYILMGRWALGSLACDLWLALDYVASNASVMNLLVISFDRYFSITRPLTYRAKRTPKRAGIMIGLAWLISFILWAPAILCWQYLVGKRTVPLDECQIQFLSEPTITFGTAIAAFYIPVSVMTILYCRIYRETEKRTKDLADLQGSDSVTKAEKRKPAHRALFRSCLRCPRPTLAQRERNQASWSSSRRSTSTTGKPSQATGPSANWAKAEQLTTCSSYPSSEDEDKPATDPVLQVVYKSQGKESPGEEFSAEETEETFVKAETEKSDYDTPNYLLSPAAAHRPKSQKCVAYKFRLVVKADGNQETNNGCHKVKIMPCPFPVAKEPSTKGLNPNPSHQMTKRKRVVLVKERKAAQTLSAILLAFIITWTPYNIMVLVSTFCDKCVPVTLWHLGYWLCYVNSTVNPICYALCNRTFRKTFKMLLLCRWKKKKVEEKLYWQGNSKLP

| pEC50 [1] | pEC50 [2] | pEC50 [3] | SMILES |
| --- | --- | --- | --- |
| 5.72 | – | – | O=C1C(=O)N(Cc2ccc(Oc3ccccc3)cc2)c2ccc(OC(F)(F)F)cc21 |
| 5.56 | – | – | O=C1C(=O)N(Cc2ccc(-c3ccsc3)cc2)c2ccc(OC(F)(F)F)cc21 |
| 5.39 | 5.22 | 5.20 | O=C1C(=O)N(Cc2ccc(Br)cc2)c2ccccc21 |
| 5.25 | – | 4.99 | COc1ccc(CN2C(=O)C(=O)c3ccc(OC(F)(F)F)cc32)cc1 |
| 5.58 | – | 5.51 | O=C1C(=O)N(Cc2ccc(-c3ccccc3)cc2)c2cc(OC(F)(F)F)ccc21 |
| 5.32 | – | – | O=C1C(=O)N(Cc2ccc(-c3ccc(Cl)nc3)cc2)c2ccc(OC(F)(F)F)cc21 |
| 5.41 | – | – | COc1ccccc1-c1ccc(CN2C(=O)C(=O)c3cc(OC(F)(F)F)ccc32)cc1 |
| 5.45 | – | – | O=C1C(=O)N(Cc2ccc(-c3ccc(F)nc3)cc2)c2ccc(OC(F)(F)F)cc21 |
| 5.57 | – | – | O=C1C(=O)N(Cc2ccc(-c3ccccc3)cc2)c2ccc(OC(F)(F)F)cc21 |
| 5.49 | – | – | Cn1cc(-c2ccc(CN3C(=O)C(=O)c4cc(OC(F)(F)F)ccc43)cc2)cn1 |
| 5.94 | – | 3.96 | COc1ccc(CN2C(=O)C(=O)c3cc(OC(F)(F)F)ccc32)cc1 |
